From ChEMBL document CHEMBL5252514, “Conopeptide-Derived κ-Opioid Agonists (Conorphins): Potent, Selective, and Metabolic Stable Dynorphin A Mimetics with Antinociceptive Properties” (J Med Chem, 2016) come the findings set out here.

A short description of data set [1]: Metabolic stability in Wistar rat plasma assessed as half life by HPLC analysis. The data set is classed as ADME, cell-free. The procedure, abridged: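 Peptide at 1 mg/mL in sterile PBS pH 7.4 was mixed 1:1 with thawed, centrifuged Wistar rat plasma supernatant and incubated at 37°C in triplicate. Samples at 0, 1, 2, 3, 4, 6 and 24 h were quenched with acetonitrile and then 2% TFA/water, and analysed by HPLC with inline electrospray MS.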

Data set [2] deals with Kappa-type opioid receptor (Homo sapiens, UniProt P41145). Put plainly: Displacement of [3H]U69593 from human kappa opioid receptor expressed in CHO-K1 cells incubated for 1 hr by 1450 microbeta scintillation counter analysis. The data set is classed as cell-based. The procedure, abridged: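 Membranes from transiently KOR-transfected CHO-K1 cells (~2 µg/well) used in SPA with 3H-U69,593 (1 nM). Competitor ranged 1 pM–10 µM in 50 mM Tris-HCl pH 7.4, 5 mM MgCl2, 0.1% BSA. Incubated 1 h at room temperature with shaking. Nonspecific binding defined with 10 µM dynorphin A. Sigmoidal dose-response fit; at least three independent experiments in triplicate.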
Chain of Kappa-type opioid receptor (P41145 whole entry): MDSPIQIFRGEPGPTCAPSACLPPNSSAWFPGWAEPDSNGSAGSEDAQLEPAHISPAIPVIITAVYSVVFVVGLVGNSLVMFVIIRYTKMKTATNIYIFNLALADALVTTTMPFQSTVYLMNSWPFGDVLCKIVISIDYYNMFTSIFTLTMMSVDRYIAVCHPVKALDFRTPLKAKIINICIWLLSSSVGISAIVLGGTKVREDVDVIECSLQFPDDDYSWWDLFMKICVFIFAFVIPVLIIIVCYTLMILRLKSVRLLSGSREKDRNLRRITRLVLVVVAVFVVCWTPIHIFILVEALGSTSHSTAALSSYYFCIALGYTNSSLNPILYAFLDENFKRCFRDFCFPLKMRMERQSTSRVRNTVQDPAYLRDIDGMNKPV
(In general: Loss of bound radioactivity is the signal in a displacement assay; it reports binding, not function.)

Where a SMILES comes first, the peptide text is derived from it.

The term half-life denotes the time needed for the level to fall by half in the phase considered. In general, Ki refers to the dissociation constant of the complex between target and ligand, obtained from inhibition or displacement. Turning to `N=C(N)NCCC[C@@H](NC(=O)[C@@H](CCCNC(=N)N)NC(=O)[C@@H]1CCCN1C(=O)c1ccccc1)C(=O)N[C@@H](CCC(N)=O)C(=O)N[C@H](CN[C@H]1CSSC[C@@H](C(N)=O)NC1=O)CC1CCCCC1`, the half-life in data set [1] was 960 min. The compound also registered a Ki in data set [2] of 0.135 µM.

Compound `CC[C@H](C)[C@H](NC(=O)[C@H](CCC(N)=O)NC(=O)[C@H](CCCNC(=N)N)NC(=O)[C@@H](N)CCCNC(=N)N)C(N)=O` (H-RRQI-NH2) registered a Ki in data set [2] of 23 µM.
